Most compounds without a hit are left out; they make up all but 2.2% or so of the library.
FLuc inhib CS: Photinus pyralis luciferase inhibition counter-screen. inhibition, % at 10 µM. AID 1006. 200,000 compounds, 1.5% hits. ATPLite firefly luciferase biochemical luminescence, 10 min;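 active means inhibition above about 50% when tested at 10 µM, limit read from the data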
Target sequence (P08659 whole entry, looked up): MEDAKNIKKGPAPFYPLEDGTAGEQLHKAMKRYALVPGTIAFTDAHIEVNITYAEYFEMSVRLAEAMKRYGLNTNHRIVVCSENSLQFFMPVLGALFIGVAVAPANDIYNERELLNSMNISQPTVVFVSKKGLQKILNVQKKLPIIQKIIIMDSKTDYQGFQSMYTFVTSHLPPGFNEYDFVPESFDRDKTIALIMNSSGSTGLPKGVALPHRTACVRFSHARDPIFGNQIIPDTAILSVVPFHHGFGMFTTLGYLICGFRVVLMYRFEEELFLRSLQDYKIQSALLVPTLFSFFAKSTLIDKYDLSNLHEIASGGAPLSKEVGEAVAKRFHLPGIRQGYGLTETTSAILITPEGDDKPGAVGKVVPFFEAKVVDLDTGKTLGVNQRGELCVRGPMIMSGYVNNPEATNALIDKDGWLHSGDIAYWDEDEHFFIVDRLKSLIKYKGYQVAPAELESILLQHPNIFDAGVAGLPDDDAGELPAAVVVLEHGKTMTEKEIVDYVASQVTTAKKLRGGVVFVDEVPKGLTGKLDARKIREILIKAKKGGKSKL
FLuc stim CS: affects firefly luciferase, flagging false hits in luciferase stimulation screens; ATPlite luciferase biochemical, luminescence, 10 min; 0 = ATP-free wells, 1 = DMSO control; activation factor at 10 µM; 200,000 tested, under 10 active; AID 1027;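 active means luciferase activation factor, scaled between plate controls, of at least 2 with compound at 10 µM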
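test system = cell-free luciferase reagent | medium = PBS as buffer for the ATP substrate | dosing = test compounds dosed from 2 mM stocks in 100% DMSO | incubation = 10 min at ambient temperature | detection = luminescence measurement of luciferase light output | benchmarks = low control with PBS replacing ATP, high control enzyme plus ATP without compound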
PPC-1+TRAIL kill: PPC-1 cancer cell killing with TRAIL present; PPC-1 cells + TRAIL, ATPLite viability luminescence; 220,000 compounds, 0.41% hits; cell killing (% activity), % at 4 µM or 5 µM;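 active means cell killing above 50% in the first pass at 4 µM, then a duplicate retest at 5 µM averaging 50% or more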;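 further: plate controls were cells with TRAIL plus DMSO for no effect and medium-only wells lacking cells for full effect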
APP 5'UTR act: APP 5'UTR luciferase reporter activation | SH-SY5Y APP 5'UTR luciferase reporter, luminescence; zero percent = DMSO vehicle wells | activation, % at 2 µM | 190,000 compounds, 1% hits | AID 1276;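 active means activation above a set limit, based on mean plus 3 SD of controls, cut at about 140% in these data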
TRAIL sens C8: caspase-8 TRAIL sensitization. NB7+C8 cells + TRAIL, ATPlite viability luminescence. inhibition (viability loss, TRAIL sensitization), % at 10 µM. 360,000 compounds, 1% hits;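 active means compounds causing at least 50% loss of cell viability in the single-dose screen, relative to plate controls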
NF-kB expr up: raises NF-kB expression in human neuronal cells; NF-kB reporter expression; active compounds read high; fold change at 12.5 µM; 190,000 compounds, 1.6% hits; AID 1239; in the data active means fold change above about 3.3
Active calls of the source: *; . = no result given.

SMILES | FLuc inhib CS | FLuc stim CS | PPC-1+TRAIL kill | APP 5'UTR act | TRAIL sens C8 | NF-kB expr up
CCCN(CCC)C(=O)C(CCC(=O)O)NC(=O)c1ccccc1 (stereo unspecified) | -5 | 1 | -9 | 12 | 2 | 1
CCN(CC)c1ccc(/C=C/c2nc3ccccc3s2)cc1 | 64* | 0.4 | 16 | 76 | . | 1.4
CCN1C/C(=C/c2ccc(OC)c(O)c2)C(=O)/C(=C/c2ccc(OC)c(O)c2)C1 | 0 | 1 | 50* | -88 | 13 | 0.24
O=C(CC(C(=O)O)c1ccc(Cl)cc1Cl)c1ccc(Cl)cc1 (stereo unspecified) | . | . | . | . | -1 | .
Cc1nn(-c2ccccc2Cl)c(Cl)c1/C=N/Nc1cccc(C(=O)O)c1 | 90* | 0.1 | 40 | 3 | 78* | 9.8*
COc1ccccc1C/C(N)=N/OC(=O)c1ccc(C)c([N+](=O)[O-])c1 | -9 | 1.1 | 3 | 4 | 55* | 3.3
O=C(NC1CC1)C1CCN(S(=O)(=O)c2ccc(Cl)c([N+](=O)[O-])c2)CC1 | . | . | . | . | 64* | .
O=C(N/N=C/c1ccc(-c2cccc(C(F)(F)F)c2)o1)c1cccc(F)c1 | -3 | 1 | -12 | 7 | 73* | 0.87
Cc1cccnc1NC(=O)CNC(=O)c1cccs1 | . | . | . | . | 2 | .
Cn1ccnc1SCC(=O)Nc1ccc2ccccc2c1 | 34 | 0.7 | 28 | 105 | 3 | 4.4*
COc1ccc(C(=O)Oc2c(CN3CCOCC3)cc(Cl)c3cccnc23)cc1 | -6 | 1.1 | 16 | -38 | 43 | 28*
COc1ccc(S(=O)(=O)N2CCCCC2)cc1NC(=O)C1COc2ccccc2O1 (stereo unspecified) | . | . | . | . | 25 | .
COc1ccc2cc3c(N)c(C(=O)N4CCCC4)sc3nc2c1 | 16 | 0.8 | 12 | 120 | . | 1.3
Cc1cc(C)nc(NC(=O)Nc2ccc3c(c2)OCO3)c1 | 47 | 0.5 | 19 | 228* | 43 | 3
CCN(C(=O)CSc1n[nH]c(-c2ccc(OC)cc2)n1)c1c(N)n(Cc2ccccc2)c(=O)[nH]c1=O | . | . | . | . | 3 | .
Cc1ccc(-c2nc(N/N=C/c3cccc([N+](=O)[O-])c3)c3ccccc3n2)cc1 | 82* | 0.2 | . | 37 | 64* | 0.95
O=C(N/N=C/c1ccccc1Cl)c1[nH]c2ccc(Br)cc2c1-c1ccccc1 | -2 | 1 | 27 | -96 | -43 | 4.1*
Cc1nn(Cc2c(Cl)cccc2Cl)c(C)c1NC(=O)c1cn(-c2ccccc2)nc1-c1ccccc1 | -2 | 1 | 30 | -9 | 76* | 1.1
CC(C)c1ccc(/C=N/Nc2ccc(C(=O)O)cc2)cc1 | 49 | 0.5 | 39 | 15 | 15 | 1.1
COc1cccc(-c2cc(C(=O)NC3CCCCC3)no2)c1 | . | . | . | . | 4 | .
Cc1cc(C2=NNC(=NCCc3ccccc3)SC2)c(C)n1CC1CCCO1 (stereo unspecified) | 40 | 0.6 | 3 | 40 | -1 | 1.1
COc1ccc(C(=O)C[C@@H]2OC[C@H](Cc3ccccc3)N2S(=O)(=O)c2ccc(C)cc2)cc1OC | . | . | . | . | 2 | .
Clc1nc2ccccc2cc1/C=N/Nc1nc2ccccc2[nH]1 | 88* | 0.1 | 37 | 104 | 83* | 1.4
Cc1sc(=NC(=O)c2ccco2)n(C)c1-c1ccc(F)cc1 | 80* | 0.2 | 34 | 126 | 60* | 3
Cc1ccc(SCc2cn3cc(Cl)ccc3n2)cc1 | . | . | 4 | . | 8 | .
SMILES | FLuc inhib CS | FLuc stim CS | PPC-1+TRAIL kill | APP 5'UTR act | TRAIL sens C8 | NF-kB expr up
Oc1ccc(-c2nnc(SCC3CCCCC3)o2)cc1 | 30 | 0.7 | 15 | 111 | 72* | 4.9*
CCC(=O)Nc1nc2ccc3nc(C)sc3c2s1 | 0 | 1 | 4 | 28 | 1 | 3.5*
CC(C)(C)OC(=O)[C@H](Cc1ccccc1)NC(=O)c1nc[nH]c1C(=O)N[C@@H](Cc1ccccc1)C(=O)OC(C)(C)C | . | . | 11 | . | 12 | .
Cc1cc(C(=O)OC(C)C(=O)NC2CCCCC2C)c2ccccc2n1 (stereo unspecified) | . | . | . | . | -4 | .
O=C(O)c1ccc(/C=N/Nc2ccc(C(F)(F)F)cn2)cc1 | 3 | 1 | -3 | 138* | -6 | 3.9*
CNc1nnc(-c2ccc(OC)cc2)s1 | 63* | 0.4 | 40 | 58 | 9 | 2.4
c1nc(SSc2ncnc3nc[nH]c23)c2[nH]cnc2n1 | . | . | . | . | 73* | .
CCc1ccc(Nc2nnc(SCC(=O)Nc3cccc(S(=O)(=O)NC4=NCCCCC4)c3)s2)cc1 | 82* | 0.2 | 51* | 16 | 64* | 1.6
CCOC(=O)N1CCC(N2Cc3cccc(C(=O)Nc4ccc(OCC)cc4)c3C2=O)CC1 | . | . | . | . | 8 | .
O=C(NCc1ccccc1)C(c1cc2ccccc2o1)n1c(=O)c(-c2ccccc2)nc2ccccc21 (stereo unspecified) | . | . | . | . | -30 | .
CC(=O)Oc1cccc(N2C(=O)c3cccc4c([N+](=O)[O-])ccc(c34)C2=O)c1 | . | . | . | . | 36 | .
Cc1cccc(C(=O)O/N=C(\N)c2cccc([N+](=O)[O-])c2)c1 | 87* | 0.1 | 2 | 95 | 45 | 2.9
COc1ccc(S(=O)(=O)N2CCC(C(=O)NCc3cccnc3)CC2)cc1Cl | . | . | . | . | -5 | .
Cc1ccc(-c2nc(-c3ccncc3)no2)c(Cl)c1 | . | . | . | . | 55* | .
O=C(O)c1ccccc1N/N=C\c1ccnc2ccccc12 | 89* | 0.1 | 44 | 12 | 65* | 2.4
O=C(OCn1ncc(Cl)c(Cl)c1=O)c1ccc(C(F)(F)F)cc1 | -5 | 1 | 11 | 8 | 78* | 1
Cc1csc(NC(=O)c2cccn2C)n1 | 30 | 0.7 | 31 | 90 | 14 | 3.2
Cc1ccc2nc(SCC(=O)NCc3cccs3)[nH]c2c1 | -4 | 1 | 16 | -19 | 5 | 1.1
C/C(=N\NC(=O)c1ccccc1C)c1cccnc1 | . | . | . | . | -7 | .
Cc1ccsc1C(=O)Nc1ccc2c(c1)OCCO2 | 79* | 0.2 | 31 | 127 | 71* | 6.2*
COc1ccc(N(C(=O)/C=C/c2ccccc2)C2=CC3CCC(C2)N3C)cc1 (stereo unspecified) | . | . | 14 | . | 5 | .
Cc1cccnc1NC(=O)c1cc2ccccc2oc1=O | 50 | 0.5 | 23 | 176* | 33 | 4.2*
Nc1ccc2nc(-c3cccc(-c4nc5ccc(N)cc5[nH]4)c3)[nH]c2c1 | . | . | . | . | -5 | .
CC(C)c1ccc(/C=C/C2=NNC(=O)CC2)cc1 | 26 | 0.7 | -3 | 165* | 15 | 4.6*
COc1cc(/C=C/C(=O)c2ccc(O)cc2)ccc1OCC#N | 11 | 0.9 | 7 | -15 | -29 | 3.7*
SMILES | FLuc inhib CS | FLuc stim CS | PPC-1+TRAIL kill | APP 5'UTR act | TRAIL sens C8 | NF-kB expr up
Cc1ccccc1C(=O)N1[C@@H](C(C)C)COc2cc(Br)ccc2S1(=O)=O | . | . | . | . | 17 | .
N/C(=N\OC(=O)c1ccccc1)c1ccncc1 | 66* | 0.3 | 24 | 38 | 2 | 1.1
Cc1ccc(C)c(C(=O)CN2C(=O)c3ccccc3S2(=O)=O)c1 | -2 | 1 | 10 | -4 | 23 | 0.93
O=C(OCC(=O)N1CCN(Cc2ccccc2)CC1)c1cc(Cl)ccc1[N+](=O)[O-] | . | . | . | . | -6 | .
C[n+]1c(-c2ccccc2)cc2c(=Cc3ccccc3)c3ccccc3n21 | . | . | . | . | 81* | .
Cc1c(C(=O)OCC(C)C)[nH]c2c1C(=O)CC(c1ccco1)C2 (stereo unspecified) | -4 | 1 | 24 | -96 | 22 | 2.9

High-throughput results from PubChem.
